# Data as given in ChEMBL document CHEMBL1125497, “Synthesis and anticonvulsant activity of enaminones” (J Med Chem, 1992).
# Experiments:
# [1] = Antiepileptic activity in male CF1 mice 30 min after administration measured in subcutaneous pentylenetetrazole (scMet) test at a dose of 300 mg/kg (no. of animals treated /protected); activity value is 0/1; format: functional, Mus musculus
# [2] = Antiepileptic activity in male CF1 mice 4 hr after administration measured in subcutaneous pentylenetetrazole (scMet) test at a dose of 300 mg/kg (no. of animals treated /protected); activity value is 0/1; format: functional, Mus musculus
# [3] = Dose at which anticonvulsant activity was observed in mice; format: functional, Mus musculus
# [4] = Anticonvulsant activity administered intraperitoneally in CF1 mice is the ability to protect the mice from MES(maximal electroshock seizure).; format: functional; details: Mus musculus, ip
# [5] = Antiepileptic activity in male CF1 mice 30 min after administration measured in neurological toxicity (Tox) test at a dose of 300 mg/kg (no. of animals treated /protected); activity value is 1/4; format: functional, Mus musculus
# [6] = Protective index was measured as TD50/ED50; format: ADME; details: read-out: PI
# [7] = Antiepileptic activity in male CF1 mice 4 hr after administration measured in neurological toxicity (Tox) test at a dose of 300 mg/kg (no. of animals treated /protected); activity value is 0/2; format: functional, Mus musculus
# [8] = Antiepileptic activity in male CF1 mice 4 hr after administration measured in maximum electroshock seizure(MES) test at a dose of 300 mg/kg (no. of animals treated /protected); activity value is 0/1; format: functional, Mus musculus
# [9] = Time of peak neurotoxic effect in CF1 mice; format: ADME; details: mouse, in vivo
# Summary of the method: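 Male CF1 mice (ca. 24–34 g), compound ip in 0.5% methylcellulose suspension; neurological deficit assessed by rotorod test, time (h) of peak neurotoxic effect recorded for TD50 determination.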
# [10] = Antiepileptic activity in male CF1 mice 30 min after administration measured in maximum electroshock seizure(MES) test at a dose of 300 mg/kg (no. of animals treated /protected); activity value is 1/1; format: functional, Mus musculus
# [11] = Time of peak anticonvulsant effect in CF1 mice; format: functional, Mus musculus
# Summary of the method: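 Male CF1 mice (ca. 24–34 g), compound in 0.5% methylcellulose suspension given ip or po; time (h) at which MES protection (against tonic hind limb extension) peaked was recorded and used for ED50 determination.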
# [12] = (§1) Dose producing neurotoxic effects in 50% of the CF1 mice after intraperitoneal administration.; format: ADME; details: CF1, mouse, in vivo, ip
# Summary of the method: (§2)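 Phase II quantification in CF1 male mice (ca. 24–34 g), dosing ip or po in 0.5% methylcellulose suspension. ED50 is protection from tonic hind limb extension in MES. TD50 is rotorod neurotoxicity. Both were read at time of peak effect and derived by Litchfield–Wilcoxon with 95% confidence limits.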
# [13] = Antiepileptic activity in male CF1 mice 30 min after administration measured in neurological toxicity (Tox) test at a dose of 300 mg/kg (no. of animals treated /protected); activity value is 0/4; format: functional, Mus musculus
# [14] = Antiepileptic activity in male CF1 mice 4 hr after administration measured in maximum electroshock seizure(MES) test at a dose of 300 mg/kg (no. of animals treated /protected); activity value is 1/1; format: functional, Mus musculus
# [15] = Antiepileptic activity in male CF1 mice 30 min after administration measured in maximum electroshock seizure(MES) test at a dose of 300 mg/kg (no. of animals treated /protected); activity value is 0/1; format: functional, Mus musculus
# [16] = Antiepileptic activity in male CF1 mice 30 min after administration measured in neurological toxicity (Tox) test at a dose of 100 mg/kg (no. of animals treated /protected); activity value is 0/8; format: functional, Mus musculus
# [17] = Antiepileptic activity in male CF1 mice 4 hr after administration measured in neurological toxicity (Tox) test at a dose of 100 mg/kg (no. of animals treated /protected); activity value is 0/4; format: functional, Mus musculus
# [18] = Antiepileptic activity in male CF1 mice 30 min after administration measured in maximum electroshock seizure(MES) test at a dose of 100 mg/kg (no. of animals treated /protected); activity value is 1/3; format: functional, Mus musculus
# [19] = Antiepileptic activity in male CF1 mice 4 hr after administration measured in maximum electroshock seizure(MES) test at a dose of 100 mg/kg (no. of animals treated /protected); activity value is 0/3; format: functional, Mus musculus
# [20] = Antiepileptic activity in male CF1 mice 30 min after administration measured in subcutaneous pentylenetetrazole (scMet) test at a dose of 100 mg/kg (no. of animals treated /protected); activity value is 0/1; format: functional, Mus musculus
# [21] = Antiepileptic activity in male CF1 mice 4 hr after administration measured in subcutaneous pentylenetetrazole (scMet) test at a dose of 100 mg/kg (no. of animals treated /protected); activity value is 0/1; format: functional, Mus musculus
# [22] = Oral dose producing neurotoxic effects in 50% of rats; format: ADME, organism-based; details: rat, in vivo
# Summary of the method: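 Phase VI screen in male Sprague-Dawley rats dosed orally. MES protection and rotorod toxicity were scored as animals responding over animals tested at 0.25, 0.5, 1, 2 and 4 h.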
# [23] = as §1; format: functional; details: Mus musculus, ip; read-out: ED50 (the source's name); summary of the method: as §2
# [24] = Antiepileptic activity in male CF1 mice 30 min after administration measured in maximum electroshock seizure(MES) test at a dose of 100 mg/kg (no. of animals treated /protected); activity value is 2/3; format: functional, Mus musculus
# [25] = Antiepileptic activity in male CF1 mice 4 hr after administration measured in subcutaneous pentylenetetrazole (scMet) test at a dose of 300 mg/kg; activity value is 0/1; format: functional, Mus musculus
Structure (SMILES),Activity [1],Activity [2],Dose [3],ED50 [4] [mg/kg],Activity [5],selectivity ratio [6],Activity [7],Activity [8],TPE [9],Activity [10],TPE [11],Activity [13],Activity [14],Activity [15],Activity [16],Activity [17],Activity [19],Activity [20],Activity [21],also measured
COC(=O)C1C(O)=C/C(=N\Cc2ccccc2)CC1(C)C (stereo unspecified),0,0,>100 mg/kg,132,1,3.8,0,0,1,1,0.5,–,–,–,–,–,–,–,–,TD50 [12]: > 500 mg/kg
CC1CC(NCCc2ccccc2)=CC(=O)C1C(=O)NCCc1ccccc1 (stereo unspecified),0,0,>100 mg/kg,–,–,–,0,–,–,–,–,0,1,0,–,–,–,–,–,–
COC(=O)C1C(O)=C/C(=N\CCc2ccccc2)CC1(C)C (stereo unspecified),0,0,<=100 mg kg-1,–,1,–,0,0,–,1,–,–,–,–,0,0,0,0,0,Activity [18]: 1
CC1(C)CC(O)=C/C(=N\c2ccccc2)C1,0,0,<=100 mg kg-1,109,–,2.1,0,0,0.5,1,0.5,0,–,–,0,0,0,0,0,TD50 [22]: > 250 mg/kg; TD50 [23]: 233 mg/kg; Activity [24]: 2
NC(=O)N1c2ccccc2C=Cc2ccccc21 [CARBAMAZEPINE],–,–,–,8.8,–,–,–,–,0.25,–,0.25,–,–,–,–,–,–,–,–,–
COC(=O)C1C(=O)C=C(NNc2ccccc2)CC1C (stereo unspecified),0,–,>100 mg/kg,–,–,–,0,–,–,–,–,0,1,0,–,–,–,–,–,Activity [25]: 0
